Measured values: ChEMBL document CHEMBL4414558, “Dehydroabietylamine Ureas and Thioureas as Tyrosyl-DNA Phosphodiesterase 1 Inhibitors That Enhance the Antitumor Effect of Temozolomide on Glioblastoma Cells” (J Nat Prod, 2019)

Experiments:
[1] = molecular target: Tyrosyl-DNA phosphodiesterase 1 (Homo sapiens, UniProt Q9NUW8, H493R); experiment: Inhibition of recombinant TDP1 H493R mutant (unknown origin) using 5'-(5,6 FAM-aac gtc agg gtc ttc c-BHQ1)-3' as substrate measured every 55 secs for 8 mins by fluorescence based assay
Summary of the method: (§1)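 Purified TDP1, either wild-type or the H493R mutant, tested against the fluorogenic substrate. The IC50 is the compound concentration that cuts enzyme activity by 50%.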

[2] = molecular target: Poly [ADP-ribose] polymerase 2 (Homo sapiens) (UniProt Q9UGN5); experiment: Inhibition of PARP2 (unknown origin) assessed as residual activity at 100 uM relative to control
WI-38 = experiment: Cytotoxicity activity against human WI38 cells assessed as reduction in cell viability incubated for 72 hrs by MTT assay; type: cell-based; settings: WI-38, 72 h
U-87 MG [3] = experiment: Cytotoxicity activity against human U87MG cells assessed as reduction in cell viability incubated for 72 hrs by MTT assay; type: cell-based, U-87MG ATCC
[4] = molecular target: Poly [ADP-ribose] polymerase 1 (Homo sapiens) (UniProt P09874); experiment: Inhibition of PARP1 (unknown origin) assessed as residual activity at 100 uM relative to control
A549 = experiment: Cytotoxicity activity against human A549 cells assessed as reduction in cell viability incubated for 72 hrs by MTT assay; type: cell-based; settings: A549, 72 h
U-937 = experiment: Cytotoxicity activity against human U937 cells assessed as reduction in cell viability incubated for 72 hrs by MTT assay; type: cell-based; settings: U-937, 72 h
T98G = experiment: Cytotoxicity activity against human T98G cells assessed as reduction in cell viability incubated for 72 hrs by MTT assay; type: cell-based
[5] = molecular target: Tyrosyl-DNA phosphodiesterase 1 (Homo sapiens, UniProt Q9NUW8); experiment: Inhibition of recombinant TDP1 (unknown origin) using 5'-(5,6 FAM-aac gtc agg gtc ttc c-BHQ1)-3' as substrate measured every 55 secs for 8 mins by fluorescence based assay; summary of the method: as §1
[6] = Cytotoxicity activity against human MDA-MB cells assessed as reduction in cell viability incubated for 72 hrs by MTT assay; type: cell-based
SNB-19 [7] = experiment: Cytotoxicity activity against human SNB19 cells assessed as reduction in cell viability incubated for 72 hrs by MTT assay; type: cell-based; settings: SNB-19, 72 h
MCF7 = experiment: Cytotoxicity activity against human MCF7 cells assessed as reduction in cell viability incubated for 72 hrs by MTT assay; type: cell-based; settings: MCF7, 72 h
[8] = Cytotoxicity activity against human SK-MEL-8 cells assessed as reduction in cell viability incubated for 72 hrs by MTT assay; type: cell-based
U-87 MG [9] = experiment: Potentiation of TMZ-induced cytotoxicity against human U87MG cells assessed as combination index at 100 uM incubated for 72 hrs in presence of 2500 uM TMZ by MTT assay; type: functional, U-87MG ATCC
SNB-19 [10] = experiment: Potentiation of TMZ-induced cytotoxicity against human SNB19 cells assessed as cell viability at 100 uM incubated for 72 hrs in presence of 1250 uM TMZ by MTT assay (Rvb =100%); type: functional
U-87 MG [11] = experiment: Potentiation of TMZ-induced cytotoxicity against human U87MG cells assessed as cell viability at 100 uM incubated for 72 hrs in presence of 2000 uM TMZ by MTT assay (reference value: 100%); type: functional, U-87MG ATCC
SNB-19 [12] = experiment: Potentiation of TMZ-induced cytotoxicity against human SNB19 cells assessed as combination index at 75 uM incubated for 72 hrs in presence of 2000 uM TMZ by MTT assay; type: functional
SNB-19 [13] = experiment: Potentiation of TMZ-induced cytotoxicity against human SNB19 cells assessed as reduction in cell viability at 75 uM incubated for 72 hrs in presence of 2000 uM TMZ by MTT assay relative to TMZ alone; type: functional
U-87 MG [14] = experiment: Potentiation of TMZ-induced cytotoxicity against human U87MG cells assessed as combination index at 100 uM incubated for 72 hrs in presence of 2000 uM TMZ by MTT assay; type: functional, U-87MG ATCC
U-87 MG [15] = experiment: Potentiation of TMZ-induced cytotoxicity against human U87MG cells assessed as reduction in cell viability at 100 uM incubated for 72 hrs in presence of 2500 uM TMZ by MTT assay relative to TMZ alone; type: functional, U-87MG ATCC
SNB-19 [16] = experiment: Potentiation of TMZ-induced cytotoxicity against human SNB19 cells assessed as cell viability at 75 uM incubated for 72 hrs in presence of 2000 uM TMZ by MTT assay (Rvb =100%); type: functional
U-87 MG [17] = experiment: Potentiation of TMZ-induced cytotoxicity against human U87MG cells assessed as reduction in cell viability at 100 uM incubated for 72 hrs in presence of 2000 uM TMZ by MTT assay relative to TMZ alone; type: functional, U-87MG ATCC
SNB-19 [18] = experiment: Potentiation of TMZ-induced cytotoxicity against human SNB19 cells assessed as combination index at 100 uM incubated for 72 hrs in presence of 1250 uM TMZ by MTT assay; type: functional
U-87 MG [19] = experiment: Potentiation of TMZ-induced cytotoxicity against human U87MG cells assessed as cell viability at 100 uM incubated for 72 hrs in presence of 2500 uM TMZ by MTT assay (reference value: 100%); type: functional, U-87MG ATCC
SNB-19 [20] = experiment: Potentiation of TMZ-induced cytotoxicity against human SNB19 cells assessed as reduction in cell viability at 100 uM incubated for 72 hrs in presence of 1250 uM TMZ by MTT assay relative to TMZ alone; type: functional

Chain of Tyrosyl-DNA phosphodiesterase 1 (Homo sapiens, UniProt Q9NUW8) (Q9NUW8 whole entry): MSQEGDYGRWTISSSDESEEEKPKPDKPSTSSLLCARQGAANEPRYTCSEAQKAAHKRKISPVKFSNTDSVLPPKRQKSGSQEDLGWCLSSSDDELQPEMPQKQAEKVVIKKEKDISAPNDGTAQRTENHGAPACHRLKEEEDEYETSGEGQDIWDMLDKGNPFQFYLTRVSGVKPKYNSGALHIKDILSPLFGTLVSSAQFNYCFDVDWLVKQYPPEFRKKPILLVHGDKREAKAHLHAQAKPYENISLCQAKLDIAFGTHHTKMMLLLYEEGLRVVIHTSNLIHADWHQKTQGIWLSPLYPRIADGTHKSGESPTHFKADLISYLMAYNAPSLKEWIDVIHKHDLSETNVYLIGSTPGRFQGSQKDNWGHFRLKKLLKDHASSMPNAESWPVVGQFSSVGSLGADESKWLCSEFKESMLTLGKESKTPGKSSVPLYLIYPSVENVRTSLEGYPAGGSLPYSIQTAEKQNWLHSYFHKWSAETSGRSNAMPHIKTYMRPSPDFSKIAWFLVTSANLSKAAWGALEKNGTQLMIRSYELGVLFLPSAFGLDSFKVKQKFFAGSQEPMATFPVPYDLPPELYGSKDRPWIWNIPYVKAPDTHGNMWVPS
Chain of Tyrosyl-DNA phosphodiesterase 1 (Homo sapiens, UniProt Q9NUW8, H493R) (Q9NUW8 whole entry H493R): as the sequence (Q9NUW8 whole entry) above, with H493R counted along it
Chain of Poly [ADP-ribose] polymerase 2 (Homo sapiens) (Q9UGN5 whole entry): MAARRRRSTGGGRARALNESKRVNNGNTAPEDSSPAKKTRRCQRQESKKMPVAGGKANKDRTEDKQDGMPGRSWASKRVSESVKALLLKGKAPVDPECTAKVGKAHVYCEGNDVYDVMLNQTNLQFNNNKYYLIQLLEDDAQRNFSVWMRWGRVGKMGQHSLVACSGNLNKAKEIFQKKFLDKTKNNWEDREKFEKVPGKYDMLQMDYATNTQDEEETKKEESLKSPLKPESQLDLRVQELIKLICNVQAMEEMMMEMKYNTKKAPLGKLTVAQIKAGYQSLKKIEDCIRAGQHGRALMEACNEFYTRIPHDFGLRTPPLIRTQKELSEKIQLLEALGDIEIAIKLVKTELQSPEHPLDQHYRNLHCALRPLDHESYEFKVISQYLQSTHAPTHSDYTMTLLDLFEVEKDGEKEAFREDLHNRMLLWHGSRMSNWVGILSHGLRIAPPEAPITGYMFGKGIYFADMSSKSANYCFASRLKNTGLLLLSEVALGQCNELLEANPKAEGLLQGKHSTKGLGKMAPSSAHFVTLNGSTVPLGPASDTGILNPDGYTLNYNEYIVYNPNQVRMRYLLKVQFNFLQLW
Chain of Poly [ADP-ribose] polymerase 1 (Homo sapiens) (P09874 whole entry): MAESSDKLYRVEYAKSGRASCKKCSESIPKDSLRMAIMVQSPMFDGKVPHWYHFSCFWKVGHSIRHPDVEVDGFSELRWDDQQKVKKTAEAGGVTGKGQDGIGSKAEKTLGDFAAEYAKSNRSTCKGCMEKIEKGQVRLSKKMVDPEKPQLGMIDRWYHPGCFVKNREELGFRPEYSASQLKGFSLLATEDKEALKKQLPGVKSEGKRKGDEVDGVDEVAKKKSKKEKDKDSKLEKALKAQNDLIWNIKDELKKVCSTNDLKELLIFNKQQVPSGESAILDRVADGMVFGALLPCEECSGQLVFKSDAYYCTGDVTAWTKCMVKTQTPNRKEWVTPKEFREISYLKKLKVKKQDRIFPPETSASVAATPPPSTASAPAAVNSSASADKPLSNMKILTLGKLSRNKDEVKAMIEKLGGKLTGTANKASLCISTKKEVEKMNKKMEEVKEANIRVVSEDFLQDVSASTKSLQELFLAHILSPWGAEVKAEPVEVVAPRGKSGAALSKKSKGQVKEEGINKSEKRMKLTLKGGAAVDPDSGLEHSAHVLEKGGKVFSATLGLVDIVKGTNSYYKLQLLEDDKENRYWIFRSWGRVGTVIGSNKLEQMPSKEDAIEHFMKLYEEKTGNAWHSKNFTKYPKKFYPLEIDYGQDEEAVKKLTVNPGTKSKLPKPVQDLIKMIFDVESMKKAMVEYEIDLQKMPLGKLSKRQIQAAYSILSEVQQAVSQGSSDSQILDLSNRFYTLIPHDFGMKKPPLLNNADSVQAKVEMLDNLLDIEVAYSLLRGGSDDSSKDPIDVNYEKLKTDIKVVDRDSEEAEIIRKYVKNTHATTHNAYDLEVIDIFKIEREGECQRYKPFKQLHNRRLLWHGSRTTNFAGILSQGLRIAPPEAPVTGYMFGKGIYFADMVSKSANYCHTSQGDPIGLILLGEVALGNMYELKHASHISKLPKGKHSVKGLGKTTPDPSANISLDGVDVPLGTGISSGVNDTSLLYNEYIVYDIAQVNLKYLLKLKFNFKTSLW

Compound | IC50 [1] [µM] | Activity [2] [%] | IC50 (WI-38) [µM] | IC50 (U-87 MG [3]) [µM] | Activity [4] [%] | IC50 (A549) [µM] | IC50 (U-937) [µM] | IC50 (T98G) [µM] | IC50 [5] [µM] | IC50 [6] [µM] | IC50 (SNB-19 [7]) [µM] | IC50 (MCF7) [µM] | IC50 [8] [µM] | CI (U-87 MG [9]) | Activity (SNB-19 [10]) [%] | Activity (U-87 MG [11]) [%] | CI (SNB-19 [12]) | fold change (FC) (SNB-19 [13]) | CI (U-87 MG [14]) | fold change (FC) (U-87 MG [15]) | further results
CC(C)c1ccc2c(c1)CC[C@H]1[C@](C)(CNC(=O)Nc3ccc(Cl)cc3)CCC[C@]21C | 34.1 | 93 | > 100 | > 100 | 93 | > 100 | 15 | 21.2 | 0.28 | > 100 | < 10 | 52 | > 100 | – | – | – | – | – | – | – | –
CC(C)c1ccc2c(c1)CC[C@H]1[C@](C)(CNC(=O)NC34CC5CC(CC(C5)C3)C4)CCC[C@]21C | 19.3 | 107 | – | > 100 | 79 | > 100 | – | > 100 | 0.1 | > 100 | > 100 | – | > 100 | 0.43 | 61.3 | 72 | 0.13 | 1.6 | 0.44 | 1.7 | Activity (SNB-19 [16]): 63.7%; fold change (FC) (U-87 MG [17]): 1.4; CI (SNB-19 [18]): 0.25; Activity (U-87 MG [19]): 58.2%; fold change (FC) (SNB-19 [20]): 1.6
CC(C)c1ccc2c(c1)CC[C@H]1[C@](C)(CNC(=O)NC3CCCCC3)CCC[C@]21C | 39.2 | 99 | 52 | > 100 | 96 | > 100 | > 100 | > 100 | 0.5 | > 100 | < 10 | > 100 | > 100 | – | – | – | – | – | – | – | –
CCNC(=S)NC[C@]1(C)CCC[C@]2(C)c3ccc(C(C)C)cc3CC[C@@H]12 | > 50 | 116 | – | > 100 | 100 | > 100 | 18.7 | > 100 | 2.3 | > 100 | < 10 | – | > 100 | – | – | – | – | – | – | – | –
Cc1ccc(NC(=O)NC[C@]2(C)CCC[C@]3(C)c4ccc(C(C)C)cc4CC[C@@H]23)cc1NC(=O)NC[C@]1(C)CCC[C@]2(C)c3ccc(C(C)C)cc3CC[C@@H]12 | 5.4 | 135 | > 100 | > 100 | 83 | > 100 | > 100 | > 100 | 0.11 | > 100 | > 100 | > 100 | > 100 | 0.63 | 99.5 | 100.7 | 0.27 | 1.2 | 1.03 | 1.2 | Activity (SNB-19 [16]): 84.4%; CI (SNB-19 [18]): 0.99; Activity (U-87 MG [19]): 82.1%
CC(C)c1ccc2c(c1)CC[C@H]1[C@](C)(CNC(=S)Nc3ccccc3)CCC[C@]21C | 19.9 | 116 | 70 | > 100 | 98 | > 100 | > 100 | – | 0.71 | > 100 | – | 26 | > 100 | – | – | – | – | – | – | – | –
